Shown are actives, neighbours in structure and some others; about 2.2% of the full set was active somewhere.
E-sel inducer – induces E-selectin expression in human endothelial cells | HUVEC E-selectin immunofluorescence imaging; normalized: neutral wells 0, TNF-alpha wells 100 | hit rate 0.37% among 260,000 | activation, % at 7.58 µM | AID 686992;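 active = mean E-selectin-positive cell signal at least 10% of the positive control, reached in at least 60% of replicates, without over 20% cell loss; inconclusive = no rule given, readout overlaps actives, possibly toxicity-flagged; inactive = the rest, including those meeting only one limit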
Target sequence (P16581 whole entry, looked up): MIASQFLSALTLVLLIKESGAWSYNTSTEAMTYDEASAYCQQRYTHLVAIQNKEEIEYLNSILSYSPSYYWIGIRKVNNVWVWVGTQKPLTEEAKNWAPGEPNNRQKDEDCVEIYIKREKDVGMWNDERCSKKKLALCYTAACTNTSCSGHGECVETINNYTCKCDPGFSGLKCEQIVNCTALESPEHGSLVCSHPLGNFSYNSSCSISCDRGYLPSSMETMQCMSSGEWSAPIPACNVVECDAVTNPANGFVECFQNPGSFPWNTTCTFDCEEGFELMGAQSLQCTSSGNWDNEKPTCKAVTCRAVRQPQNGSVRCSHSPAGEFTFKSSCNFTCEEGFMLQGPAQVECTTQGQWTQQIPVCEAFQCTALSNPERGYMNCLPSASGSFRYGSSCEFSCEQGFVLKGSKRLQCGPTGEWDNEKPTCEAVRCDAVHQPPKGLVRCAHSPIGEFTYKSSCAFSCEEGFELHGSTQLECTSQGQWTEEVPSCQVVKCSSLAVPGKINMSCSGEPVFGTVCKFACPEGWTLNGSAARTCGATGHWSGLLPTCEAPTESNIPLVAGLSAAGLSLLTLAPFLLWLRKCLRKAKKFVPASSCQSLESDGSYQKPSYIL
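System: HUVEC, human umbilical vein endothelial cells; quantity: 3,000 cells/well; buffer or medium: EGM-2 medium, gelatin-coated wells; dosing: single-point compound dose; detection: immunofluorescence imaging; evaluation: % PE-positive cells; benchmarks: TNF-alpha, DMSO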
C2C12 statin – suppressors of simvastatin-induced myotoxicity in C2C12 myotubes. ATP luminescence, 48 h; scaled: DMSO 0, geranylgeraniol control 100. rescue of ATP level, % at 7.49 µM. hit rate 0.78% among 330,000;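 active = mean ATP rescue above about 67%, or every replicate alone reaching that limit, limit read from the data, passing the limit was not always enough; inconclusive = no clear call, values can overlap the other calls; inactive = mean under the limit and some replicate under it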;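 note: myotubes were challenged with 10 µM simvastatin during compound exposure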
DENV2 CPE – DENV2-induced cell death inhibition; DENV2-infected cells, cytopathic effect rescue, plate reader; CPE inhibition, % at 9.99 µM; hit rate 1.7% among 350,000; in the data active = CPE inhibition above about 20%, passing the limit was not always enough; inconclusive = no clear call, values can overlap the other calls; tested in BHK-21 cells;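 note: 0% = median of neutral control wells and 100% = median of positive control wells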
Starred values were filed as active, the others as inactive; u = inconclusive; x = no result shown; ! = not active in a repeat.

SMILES | E-sel inducer | C2C12 statin | DENV2 CPE
C[C@H](CO)N1C[C@H](C)[C@H](CN(C)Cc2ccc(-c3ccccc3)cc2)Oc2ccc(NC(=O)CCCCCC(=O)Nc3ccccc3N)cc2C1=O | 18 | x | 32*
C[C@H](CO)N1C[C@H](C)[C@@H](CN(C)C(=O)Nc2ccc3c(c2)OCO3)Oc2c(NS(=O)(=O)c3ccccc3)cccc2C1=O | 0 | -7 | 28*!
C[C@H](CO)N1C[C@H](C)[C@@H](CN(C)Cc2cccc(F)c2)Oc2ncc(C#CC(C)(C)O)cc2C1=O | 0 | -1 | x
O=C(CN1CCOCC1)N1CCCCN2[C@H](C1)[C@H](c1ccc(-c3ccccc3)cc1)[C@@H]2CO | 0 | 15 | 4
CCCSC1=N/C(=C\c2ccsc2)C(=O)S1 | x | 103* | x
C/C=C/c1ccc([C@H]2[C@H](CO)N(C(=O)c3cnccn3)C23CN(C(=O)C2CC2)C3)cc1 | 0 | x | 33*
C/C=C/c1ccc([C@@H]2[C@H](CO)N[C@H]2CNS(=O)(=O)c2ccccc2)cc1 | 0 | -59 | -9
COc1ccc(-n2nc3cc(N)c(Br)cc3n2)cc1 | x | 12 | 1
C[C@@H]1CCCCO[C@H](CN(C)S(=O)(=O)c2ccc(F)cc2)[C@@H](C)CN([C@H](C)CO)C(=O)c2cc(NC(=O)CCCN(C)C)ccc2O1 | 0 | x | 34*
N#Cc1c(Cl)cccc1N1CCSCC1 | 0 | x | 36*
Cn1nnnc1SCCOc1ccc(C#N)cc1 | x | 116* | x
C[C@@H]1CN([C@@H](C)CO)C(=O)c2ccccc2-c2ccccc2CO[C@@H]1CN(C)Cc1ccncc1 | 0 | -35 | -2
CCCC#Cc1ccc2c(c1)O[C@H](CN(C)C(=O)Nc1ccccc1F)[C@@H](C)CN([C@@H](C)CO)S2(=O)=O | 1 | -8 | 5
CN(C)CC(=O)Nc1ccc2c(c1)[C@H]1C[C@H](CC(=O)NCCc3ccccc3)O[C@H](CO)[C@H]1O2 | 0 | 0 | 13
CCOc1ccc(NC(=O)CSc2ccc3nnc(-c4ccccn4)n3n2)cc1 | 0 | x | -10
c1ccc2c(C[C@@H]3CNCCN3CCCCC3CCCCC3)cccc2c1 | 0 | -4 | 24*
O=C(C[C@H]1CC[C@@H](NC(=O)Nc2ccc3c(c2)OCO3)[C@H](CO)O1)NCc1ccccc1 | -1 | -5 | 1
C[C@H](CO)N1C[C@H](C)[C@H](CN(C)C(=O)C2CCCCC2)OCCCC[C@H](C)Oc2ccc(NC(=O)Nc3cccc4ccccc34)cc2C1=O | 0 | x | 9
CCNC(=O)C[C@@H]1CC[C@@H]2[C@H](COc3ccc(NC(=O)Cc4ccccc4)cc3C(=O)N2C)O1 | 0 | 3 | 27*
CNC(=O)COC(=O)c1nc(-n2nc(C)cc2C)ccc1Cl | x | 80* | x
CNC[C@H]1OCCCC[C@@H](C)Oc2ccc(NC(=O)Nc3ccc(C(F)(F)F)cc3)cc2C(=O)N([C@@H](C)CO)C[C@H]1C | 0 | -2 | -7
COc1ccc(NC(=O)Nc2ccc3c(c2)C(=O)N([C@H](C)CO)C[C@@H](C)[C@@H](CN(C)S(=O)(=O)c2ccc(F)cc2)O3)cc1 | 40* | -19 | -6
C[C@@H]1CN([C@@H](C)CO)C(=O)c2cc(NC(=O)CCC(F)(F)F)ccc2O[C@@H](C)CCCCO[C@@H]1CN(C)S(=O)(=O)c1ccc(F)cc1 | x | x | -3
C[C@H](CO)N1C[C@H](C)[C@@H](CN(C)C(=O)C2CCC2)Oc2cc(C#CCN(C)C)ccc2S1(=O)=O | 0 | -3 | 5
CC(C)NC(=O)N1CC[C@@H]2[C@H]1c1cc(C#Cc3cccnc3)ccc1N(C)[C@@H]2CO | 0 | -35 | x
SMILES | E-sel inducer | C2C12 statin | DENV2 CPE
C[C@@H]1CN([C@H](C)CO)C(=O)c2cc(N(C)C)ccc2O[C@@H](C)CCCCO[C@H]1CN(C)S(=O)(=O)c1ccccc1 | 0 | 55 | -3
COc1ccccc1S(=O)(=O)N[C@@H]1CC[C@H](CC(=O)NCc2cccc(F)c2)O[C@@H]1CO | -1 | 8 | 1
CO[C@@H]1CN(C)C(=O)c2cc(NC(=O)CC(F)(F)F)ccc2OC[C@H](C)NC[C@@H]1C | 5 | x | 0
C[C@@H]1CCCCO[C@@H](CN(C)C(=O)Nc2ccc3c(c2)OCO3)[C@H](C)CN([C@@H](C)CO)C(=O)c2cc(NC(=O)Nc3ccccc3)ccc2O1 | x | x | 2
COCC(=O)Nc1ccc2c(c1)[C@H]1C[C@H](CC(=O)N(C)C)O[C@H](CO)[C@H]1O2 | 0 | 5 | u
Cc1ccccc1S(=O)(=O)N1CC[C@@H]2[C@@H](CO)N(C)c3ccc(-c4ccccc4)cc3[C@@H]21 | 0 | 3 | -1
CCCNC(=O)N1[C@@H]2CNC[C@H]1C2c1ccc(-c2ccc(C)cc2)cc1 (some centres undefined) | 0 | x | 38*
O=S(=O)(N[C@H]1CC[C@@H](CCn2cc(-c3cccnc3)nn2)O[C@H]1CO)c1ccccc1 | -1 | -4 | 28*
C[C@@H]1CCCCO[C@@H](CN(C)Cc2ccc(C(=O)O)cc2)[C@@H](C)CN([C@@H](C)CO)C(=O)c2cc(NS(C)(=O)=O)ccc2O1 | 0 | x | 48*
C[C@@H]1CN([C@H](C)CO)C(=O)Cc2cc(NC(=O)Nc3cccc4ccccc34)ccc2O[C@@H]1CN(C)C(=O)Nc1ccc(C(F)(F)F)cc1 | 1 | -15 | u
O=C1c2ccccc2NC(c2ccc(-c3cccc(F)c3)o2)N1O (centres undefined) | 0 | -3 | -3
Cc1ccccc1NC(=O)c1c(C)nc(SCC(=O)OCc2ccccc2)c(C#N)c1-c1ccc(F)cc1 | x | x | 20*
O=C(C[C@@H]1C[C@H]2c3cc(NC(=O)NC4CCCC4)ccc3O[C@H]2[C@H](CO)O1)NCc1ccc(-c2ccccc2)cc1 | -1 | -48 | -1
O=C(c1ccc(F)cc1)N1CC[C@@H]2[C@H](CO)Nc3ccc(C#Cc4ccccc4F)cc3[C@@H]21 | 1 | -13 | x
COCC(=O)N1CC[C@@H]2[C@H](CO)Nc3ccc(-c4cccc(C#N)c4)cc3[C@@H]21 | 0 | -7 | 44*
O=C(CSc1nnnn1-c1cccc2c1CCCC2)N1CCCCC1 | x | 105* | x
COc1cc(OC)c(NC(=O)CCNS(=O)(=O)c2cc(Br)cnc2N)cc1Cl | x | 94* | x
CO[C@H]1CN(C)C(=O)c2cc(NS(C)(=O)=O)ccc2OC[C@H](C)N(C)C[C@@H]1C | 0 | -2 | -2
CCOC(=O)C1=C(C)N(CCCC(=O)O)C(=O)NC1c1ccccc1Cl (centres undefined) | 1 | x | -2
CCCN(C)C[C@H]1OCCCC[C@@H](C)Oc2ccc(NC(=O)Nc3ccc(OC)cc3)cc2C(=O)N([C@H](C)CO)C[C@@H]1C | 0 | -24 | 10
O=C(C[C@H]1CC[C@@H]2[C@H](COC[C@H](O)CN2Cc2cc(F)ccc2F)O1)NCc1ccccc1 | 0 | -12 | -9
C[C@@H]1CN([C@@H](C)CO)S(=O)(=O)c2ccc(C#CC3CCCC3)cc2O[C@H]1CN(C)C | 0 | -56 | 22*
Cc1noc(C)c1NC(=O)N(C)C[C@H]1OCCCC[C@@H](C)Oc2ccc(NS(=O)(=O)c3cn(C)cn3)cc2C(=O)N([C@@H](C)CO)C[C@H]1C | 0 | 6 | -2
CCC(=O)c1ccc(OCC(=O)NC2CCCC2)cc1 | 0 | -4 | -4
